Molecules are shown by their SMILES.

Here are results for one molecule from article PMC6982535 (Science (New York, N.Y.), 2019).

For one series, the target named is T1, TREK-1 (Homo sapiens, UniProt O95069).
T1 sequence (O95069 1-426): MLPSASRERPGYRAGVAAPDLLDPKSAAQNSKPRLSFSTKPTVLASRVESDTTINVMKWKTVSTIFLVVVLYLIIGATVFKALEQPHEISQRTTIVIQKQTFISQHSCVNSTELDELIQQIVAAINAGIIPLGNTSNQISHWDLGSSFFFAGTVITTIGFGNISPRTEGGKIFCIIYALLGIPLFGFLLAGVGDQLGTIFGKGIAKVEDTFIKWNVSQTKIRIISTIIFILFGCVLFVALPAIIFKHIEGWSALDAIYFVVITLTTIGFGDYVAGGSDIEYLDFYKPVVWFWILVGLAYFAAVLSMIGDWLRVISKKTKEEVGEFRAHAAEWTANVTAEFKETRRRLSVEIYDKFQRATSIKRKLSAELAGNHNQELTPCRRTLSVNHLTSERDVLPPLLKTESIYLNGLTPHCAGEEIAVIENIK
The series is described as follows: TREK-1 channel currents in inside-out patches. It counts as cell-based. The settings on record: inside-out patches; result in words. The method in brief:
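TREK-1 currents were recorded in inside-out patches from Xenopus oocytes and evoked by voltage ramps. Currents were read at +40 mV. Concentration-response curves were obtained with and without 5 μM THexA (tetrahexylammonium). THexA inhibition of basal current was quantified separately. n ≥ 8.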

For another series, the target named is T2, TRAAK (Homo sapiens, UniProt Q9NYG8).
T2 sequence (Q9NYG8 1-393): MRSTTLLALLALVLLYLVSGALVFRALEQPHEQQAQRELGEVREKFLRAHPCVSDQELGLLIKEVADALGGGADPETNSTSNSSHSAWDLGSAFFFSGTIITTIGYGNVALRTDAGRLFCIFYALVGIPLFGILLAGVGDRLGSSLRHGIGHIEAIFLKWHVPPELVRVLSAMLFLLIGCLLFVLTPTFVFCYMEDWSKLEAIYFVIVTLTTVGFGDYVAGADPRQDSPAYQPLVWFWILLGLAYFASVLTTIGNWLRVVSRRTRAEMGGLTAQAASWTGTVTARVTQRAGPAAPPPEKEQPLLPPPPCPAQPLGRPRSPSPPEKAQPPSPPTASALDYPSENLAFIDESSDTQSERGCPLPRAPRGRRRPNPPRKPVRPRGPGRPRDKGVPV
The series is described as follows: Extended screening of K2P channels with BL-1249: TRAAK. The conditions noted are these: result in words. It counts as cell-based.

The target in a further series is T3, TALK-1 (Homo sapiens, UniProt Q96T55).
T3 sequence (Q96T55 1-309): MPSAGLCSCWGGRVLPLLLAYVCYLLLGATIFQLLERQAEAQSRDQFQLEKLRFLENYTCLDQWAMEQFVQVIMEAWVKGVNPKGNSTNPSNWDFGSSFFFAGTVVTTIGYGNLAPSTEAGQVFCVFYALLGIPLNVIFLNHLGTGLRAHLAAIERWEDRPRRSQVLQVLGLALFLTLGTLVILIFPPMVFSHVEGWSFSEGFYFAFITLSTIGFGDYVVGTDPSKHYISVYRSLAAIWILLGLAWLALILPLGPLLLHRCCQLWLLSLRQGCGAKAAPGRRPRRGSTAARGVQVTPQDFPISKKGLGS
The experiment in a line: Extended screening of K2P channels with BL-1249: TALK-1. It counts as cell-based. The settings on record: result in words.

The next series has as its target Kv1.1 (Homo sapiens, UniProt Q09470). The experiment in a line: BL-1249 on helix bundle-crossing gated channel Kv1.1. The settings on record: result in words. It counts as cell-based.
The target in a further series is Kv1.5 (Homo sapiens, UniProt P22460). The series is described as follows: BL-1249 on helix bundle-crossing gated channel Kv1.5. The format is cell-based. The settings on record: result in words.
Kv1.5, sequence (P22460 whole entry): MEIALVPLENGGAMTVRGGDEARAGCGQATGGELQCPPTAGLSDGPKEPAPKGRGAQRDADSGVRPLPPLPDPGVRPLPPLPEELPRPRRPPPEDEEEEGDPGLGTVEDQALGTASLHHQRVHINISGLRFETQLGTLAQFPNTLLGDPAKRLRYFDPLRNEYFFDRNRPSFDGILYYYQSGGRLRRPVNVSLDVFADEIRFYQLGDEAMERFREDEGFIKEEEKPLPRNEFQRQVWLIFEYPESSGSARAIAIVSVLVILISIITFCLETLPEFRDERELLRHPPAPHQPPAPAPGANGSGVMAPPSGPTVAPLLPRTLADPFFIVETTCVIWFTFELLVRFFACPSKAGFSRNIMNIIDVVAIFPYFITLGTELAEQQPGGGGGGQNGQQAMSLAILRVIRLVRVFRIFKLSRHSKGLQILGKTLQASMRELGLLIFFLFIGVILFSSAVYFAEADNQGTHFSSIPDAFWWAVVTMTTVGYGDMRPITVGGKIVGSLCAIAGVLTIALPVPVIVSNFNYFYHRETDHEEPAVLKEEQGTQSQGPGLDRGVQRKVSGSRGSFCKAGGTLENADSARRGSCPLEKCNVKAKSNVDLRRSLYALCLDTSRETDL
The next series concerns the target T4, Kv3.1 (Homo sapiens, UniProt P48547).
T4 sequence (P48547 1-511): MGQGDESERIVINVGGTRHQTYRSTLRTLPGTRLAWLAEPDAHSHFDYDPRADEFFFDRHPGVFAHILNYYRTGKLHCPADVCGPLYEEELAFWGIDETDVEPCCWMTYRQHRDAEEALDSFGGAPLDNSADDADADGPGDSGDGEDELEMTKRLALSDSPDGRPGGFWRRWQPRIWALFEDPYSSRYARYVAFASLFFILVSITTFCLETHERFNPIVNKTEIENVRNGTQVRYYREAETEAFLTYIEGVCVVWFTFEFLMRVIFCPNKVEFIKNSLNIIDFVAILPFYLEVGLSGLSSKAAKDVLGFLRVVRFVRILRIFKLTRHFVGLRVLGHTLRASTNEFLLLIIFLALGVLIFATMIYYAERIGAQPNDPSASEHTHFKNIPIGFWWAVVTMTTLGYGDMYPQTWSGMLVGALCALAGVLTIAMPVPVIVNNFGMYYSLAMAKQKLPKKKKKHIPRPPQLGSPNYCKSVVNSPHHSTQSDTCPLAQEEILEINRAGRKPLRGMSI
The series is described as follows: BL-1249 on helix bundle-crossing gated channel Kv3.1. The format is cell-based. The conditions noted are these: result in words.

A further series has as its target T5, Kir1.1 (Homo sapiens, UniProt P48048).
T5 sequence (P48048 1-391): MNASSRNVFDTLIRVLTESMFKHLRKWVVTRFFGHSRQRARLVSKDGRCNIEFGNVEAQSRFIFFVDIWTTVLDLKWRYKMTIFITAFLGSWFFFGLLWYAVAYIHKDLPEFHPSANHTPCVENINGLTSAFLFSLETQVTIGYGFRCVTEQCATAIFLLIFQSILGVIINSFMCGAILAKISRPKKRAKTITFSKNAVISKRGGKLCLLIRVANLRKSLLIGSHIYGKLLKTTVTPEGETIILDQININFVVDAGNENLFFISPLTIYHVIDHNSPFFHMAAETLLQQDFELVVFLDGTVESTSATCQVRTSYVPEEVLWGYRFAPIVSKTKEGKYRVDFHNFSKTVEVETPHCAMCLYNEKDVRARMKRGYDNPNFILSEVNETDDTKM
The experiment in a line: BL-1249 on helix bundle-crossing gated channel Kir1.1. The conditions noted are these: result in words. The format is cell-based.

The subject of the next series is CNG channels. The series is described as follows: BL-1249 on CNG channels. The format is cell-based. The conditions noted are these: result in words.
For series [1] the following is noted: acidic tetrazole ring; no reference given; cited from earlier work.

Kv1.1, sequence (Q09470 whole entry): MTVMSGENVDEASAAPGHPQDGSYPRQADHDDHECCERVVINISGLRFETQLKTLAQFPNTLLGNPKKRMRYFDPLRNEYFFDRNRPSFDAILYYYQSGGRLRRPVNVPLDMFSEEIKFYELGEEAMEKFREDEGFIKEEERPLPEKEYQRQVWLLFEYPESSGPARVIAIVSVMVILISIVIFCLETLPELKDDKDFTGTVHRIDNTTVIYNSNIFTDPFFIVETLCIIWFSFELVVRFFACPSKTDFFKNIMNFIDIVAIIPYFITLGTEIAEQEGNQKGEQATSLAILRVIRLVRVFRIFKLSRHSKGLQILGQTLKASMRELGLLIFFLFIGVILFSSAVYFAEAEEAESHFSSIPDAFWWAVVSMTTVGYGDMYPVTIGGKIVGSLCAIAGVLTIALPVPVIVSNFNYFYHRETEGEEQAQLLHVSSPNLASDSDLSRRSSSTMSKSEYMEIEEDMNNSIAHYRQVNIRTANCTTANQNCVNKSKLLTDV

For the molecule `c1ccc(-c2nn[nH]n2)c(Nc2cccc3c2CCCC3)c1` [BL-1249], at TREK-1, the “opening / activation of TREK-1 channels” value is “equal efficiency in opening”. Also, the “activation of TRAAK” value at TRAAK was “potent activation”. The “activation of TALK-1” value on TALK-1 was “potent activation”. In addition, on Kv1.1, the “activation of Kv1.1” value is reported as “not activated”. Further, the “activation of Kv1.5” value on Kv1.5 is given as “not activated”. Moreover, the “activation of Kv3.1” value on Kv3.1 is “not activated”. In addition, the “activation of Kir1.1” value on Kir1.1 is on record as “not activated”. Further, in the series on CNG channels, the “activation of CNG channels” value is given as “not activated”. In addition, the pKa result in series [1] is given as “around 5”.
